Test results taken from ChEMBL document CHEMBL3352437, “Novel 3,5-bis(arylidene)-4-oxo-1-piperidinyl dimers: structure-activity relationships and potent antileukemic and antilymphoma cytotoxicity” (Eur J Med Chem, 2014).
Calls of active or inactive are those of the source. No cut-off for these calls is given here.

Assays:
[1] = Cytotoxicity against human HuT-102 cells assessed as dead cells at 1 uM after 24 hrs; type: functional
How it was run: (§1)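 Dienones added as DMSO solutions to cells in RPMI medium and incubated 24 h at 37°C. Cytotoxicity was scored as cell-membrane disruption by propidium iodide staining and expressed as percentage of dead cells, averaged over three independent experiments.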

[2] = Cytotoxicity against human NCI60 cells assessed as inhibition of tumor growth after 24 hrs; type: functional, cell-based; conditions: NCI60, 24 h
[3] = Cytotoxicity against human NALM6 cells assessed as dead cells at 1 uM after 24 hrs; type: functional, NALM-6; how it was run: as §1
DU-145 = assay: Cytotoxicity against human DU145 cells assessed as dead cells at 1 uM after 24 hrs; type: functional; how it was run: as §1
HeLa = assay: Antiproliferative activity against human HeLa cells after 72 hrs by coulter counting analysis; type: functional, cell-based
How it was run: (§2)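 Cells exposed to a range of concentrations in RPMI 1640 at 37°C for 72 h. Surviving cells counted by Coulter counter. IC50 taken from concentration-response curves, mean ± SD of at least three independent experiments.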

K562 = assay: Antileukemic activity against human K562 cells assessed as inhibition of tumor growth after 24 hrs; type: functional, cell-based; conditions: K562, 24 h
Ramos = assay: Cytotoxicity against human Ramos cells assessed as dead cells at 1 uM after 24 hrs; type: functional; how it was run: as §1
[4] = Antileukemic activity against human RPMI8226 cells assessed as inhibition of tumor growth after 24 hrs; type: functional, cell-based; conditions: rpmi-8226
Jurkat = assay: Cytotoxicity against human Jurkat cells assessed as dead cells at 1 uM after 24 hrs; type: functional; how it was run: as §1
[5] = Antiproliferative activity against human Molt4/C8 cells after 72 hrs by coulter counting analysis; type: functional, cell-based; conditions: MOLT-4, 72 h; how it was run: as §2
CCRF-CEM [6] = assay: Cytotoxicity against human CEM cells assessed as dead cells at 1 uM after 24 hrs; type: functional; how it was run: as §1
Raji = assay: Cytotoxicity against human Raji cells assessed as dead cells at 1 uM after 24 hrs; type: functional; how it was run: as §1
[7] = Cytotoxicity against human MDA231 cells assessed as dead cells at 1 uM after 24 hrs; type: functional, MDA-MB-231; how it was run: as §1
MCF7 = assay: Cytotoxicity against human MCF7 cells assessed as dead cells at 1 uM after 24 hrs; type: functional; how it was run: as §1
SW-620 = assay: Cytotoxicity against human SW620 cells assessed as inhibition of tumor growth after 24 hrs; type: functional, cell-based; conditions: SW-620, 24 h
HS27 = assay: Cytotoxicity against human HS27 cells assessed as dead cells at 1 uM after 24 hrs; type: cell-based; conditions: hs27, 24 h
How it was run: (§3)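 Compounds added from DMSO solutions to cells in medium (RPMI; DMEM for Hs-27 fibroblasts) and incubated 24 h at 37°C. Membrane disruption scored by propidium iodide uptake. Result is percentage of dead cells, average of three independent experiments.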

[8] = Cytotoxicity against human HCT15 cells assessed as inhibition of tumor growth after 24 hrs; type: functional, cell-based; conditions: HCT-15, 24 h
LAPC4 = assay: Cytotoxicity against human LAPC4 cells assessed as dead cells at 1 uM after 24 hrs; type: functional; how it was run: as §1
EL4 = assay: Cytotoxicity against mouse EL4 cells assessed as dead cells at 1 uM after 24 hrs; type: functional; how it was run: as §1
HCC 2998 = assay: Cytotoxicity against human HCC2998 cells assessed as inhibition of tumor growth after 24 hrs; type: functional, cell-based; conditions: HCC 2998, 24 h
[9] = Cytotoxicity against human MOLT3 cells assessed as dead cells at 1 uM after 24 hrs; type: functional, MOLT-3; how it was run: as §1
BJAB = assay: Cytotoxicity against human BJAB cells assessed as dead cells at 1 uM after 24 hrs; type: functional; how it was run: as §1
YT = assay: Cytotoxicity against human YT cells assessed as dead cells at 1 uM after 24 hrs; type: functional; how it was run: as §1
HCC70 = assay: Cytotoxicity against human HCC70 cells assessed as dead cells at 1 uM after 24 hrs; type: functional; how it was run: as §1
CCRF-CEM [10] = assay: Antiproliferative activity against human CEM cells after 72 hrs by coulter counting analysis; type: functional, cell-based; how it was run: as §2
[11] = Cytotoxicity against human 22Rvl cells assessed as dead cells at 1 uM after 24 hrs; type: functional; how it was run: as §1
[12] = Cytotoxicity against human MCF10A cells assessed as dead cells at 1 uM after 24 hrs; type: cell-based; conditions: mcf-10a; how it was run: as §3
HL-60(TB) = assay: Antileukemic activity against human HL-60(TB) cells assessed as inhibition of tumor growth after 24 hrs; type: functional, cell-based; conditions: HL-60, 24 h
COLO 205 = assay: Cytotoxicity against human COLO205 cells assessed as inhibition of tumor growth after 24 hrs; type: functional, cell-based; conditions: COLO 205, 24 h
KM12 = assay: Cytotoxicity against human KM12 cells assessed as inhibition of tumor growth after 24 hrs; type: functional, cell-based; conditions: KM12, 24 h
[13] = Cytotoxicity against human SupT1 cells assessed as dead cells at 1 uM after 24 hrs; type: functional, SUP-T1; how it was run: as §1
SR = assay: Antileukemic activity against human SR cells assessed as inhibition of tumor growth after 24 hrs; type: functional, cell-based
L1210 = assay: Antiproliferative activity against mouse L1210 cells after 72 hrs by coulter counting analysis; type: functional, cell-based; conditions: L1210, 72 h
CCRF-CEM [14] = assay: Induction of apoptosis in human CEM T-lymphocytes assessed as late apoptotic cells at 1 uM after 24 hrs by Annexin V/propidium iodide staining-based FITC analysis (reference value: 0.8%); type: functional
CCRF-CEM [15] = assay: Induction of apoptosis in human CEM T-lymphocytes assessed as viable at necrotic cell stage at 1 uM after 8 hrs by flow cytometric analysis (reference value: 95.7%); type: functional
CCRF-CEM [16] = assay: Induction of apoptosis in human CEM T-lymphocytes assessed as caspase3 activation at necrotic cell stage at 1 uM after 8 hrs by flow cytometric analysis (reference value: 0%); type: functional
CCRF-CEM [17] = assay: Induction of apoptosis in human CEM T-lymphocytes assessed as early apoptotic at necrotic cell stage at 1 uM after 8 hrs by flow cytometric analysis (reference value: 4.3%); type: functional
CCRF-CEM [18] = assay: Induction of apoptosis in human CEM T-lymphocytes assessed as necrotic cells at 1 uM after 24 hrs by Annexin V/propidium iodide staining-based FITC analysis (reference value: 0.2%); type: functional
CCRF-CEM [19] = assay: Induction of apoptosis in human CEM T-lymphocytes assessed as viable cells at 1 uM after 24 hrs by Annexin V/propidium iodide staining-based FITC analysis (reference value: 93.4%); type: functional; conditions: read-out: Activity
CCRF-CEM [20] = assay: Induction of apoptosis in human CEM T-lymphocytes assessed as early apoptotic cells at 1 uM after 24 hrs by Annexin V/propidium iodide staining-based FITC analysis (reference value: 5.6%); type: functional
CCRF-CEM [21] = assay: Cytotoxicity against human CEM T-lymphocytes assessed as mitochondrial membrane depolarization at 1 uM after 8 hrs by JC-1 red/green staining analysis; type: functional, cell-based
How it was run: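 CEM cells (RPMI-1640, 10% FBS, 50,000 per well) were exposed to 1 μM compound for 8 h at 37°C, 5% CO2, in triplicate. They were then stained with 2 μM JC-1; the red signal marks polarized mitochondria and the green signal marks depolarized ones. Green-emitting cells were counted by flow cytometry, about 10,000 events. Controls: untreated, DMSO and CCCP 50 μM.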

CCRF-CEM [22] = assay: Induction of apoptosis in human CEM T-lymphocytes assessed as late apoptotic at necrotic cell stage at 1 uM after 8 hrs by flow cytometric analysis (reference value: 0%); type: functional

Row | SMILES | Activity [1] | Activity [3] | Activity (DU-145) | IC50 (HeLa) | Activity (Ramos) | Activity (Jurkat) | IC50 [5] | Activity (CCRF-CEM [6]) | Activity (Raji) | Activity [7] | Activity (MCF7) | Activity (HS27) | Activity (LAPC4) | Activity (EL4) | Activity [9] | Activity (BJAB) | Activity (YT) | Activity (HCC70) | IC50 (CCRF-CEM [10]) | Activity [11] | other results
1 | Cc1ccc(/C=C2/CN(C(=O)CC(=O)N3C/C(=C\c4ccc(C)cc4)C(=O)/C(=C/c4ccc(C)cc4)C3)C/C(=C\c3ccc(C)cc3)C2=O)cc1 | 50.9% | 67.6% | 21.9% | 2880 nM | 83% | 85.5% | 1890 nM | 85.7% | 46.5% | 8.6% | 19.1% | 26.5% | 7% | 66.9% | 21.3% | 60.2% | 29.1% | 10.1% | 3440 nM | 6.3% | IC50 [2]: 190 nM; IC50 (K562): 100 nM; IC50 [4]: 30 nM; IC50 (SW-620): 150 nM; IC50 [8]: 80 nM; IC50 (HCC 2998): 300 nM; Activity [12]: 15.4%; IC50 (HL-60(TB)): 230 nM; IC50 (COLO 205): 170 nM; IC50 (KM12): 170 nM; Activity [13]: 23.6%; IC50 (SR): 50 nM; IC50 (L1210): 5380 nM
2 | COc1ccc(/C=C2\CN(C(=O)C(=O)N3C/C(=C\c4ccc(OC)c(OC)c4)C(=O)/C(=C/c4ccc(OC)c(OC)c4)C3)C/C(=C\c3ccc(OC)c(OC)c3)C2=O)cc1OC | 50.9% | 60.7% | 45.7% | 4430 nM | 87.4% | 84.8% | 779 nM | 88.1% | 56.3% | 4.6% | 17.7% | 10.2% | 35.4% | 46.5% | 31.8% | 62.8% | 39.2% | 3.9% | 4360 nM | 38.2% | Activity (CCRF-CEM [14]): 38%; Activity (CCRF-CEM [15]): 91%; Activity (CCRF-CEM [16]): 0%; Activity (CCRF-CEM [17]): 9%; Activity (CCRF-CEM [18]): 33.8%; viability at 1 µM (CCRF-CEM [19]): 15.4%; Activity (CCRF-CEM [20]): 12.8%; Activity [12]: 5.8%; Activity (CCRF-CEM [21]): Active; Activity [13]: 33%; IC50 (L1210): 6310 nM; Activity (CCRF-CEM [22]): 0%
3 | O=C1/C(=C\c2ccc(Cl)cc2)CN(C(=O)CC(=O)N2C/C(=C\c3ccc(Cl)cc3)C(=O)/C(=C/c3ccc(Cl)cc3)C2)C/C1=C\c1ccc(Cl)cc1 | 20.4% | 68.6% | 40.3% | 822 nM | 86.3% | 85.3% | 1050 nM | 83% | 32.7% | 32.7% | 19.5% | 5.7% | 1% | 55.4% | 20.6% | 49.9% | 16.8% | 7.8% | 1060 nM | 1.7% | IC50 [2]: 90 nM; IC50 (K562): 30 nM; IC50 [4]: 20 nM; IC50 (SW-620): 30 nM; IC50 [8]: 60 nM; IC50 (HCC 2998): 130 nM; Activity [12]: 3.1%; IC50 (HL-60(TB)): 110 nM; IC50 (COLO 205): 80 nM; IC50 (KM12): 160 nM; Activity [13]: 21.1%; IC50 (SR): 10 nM; IC50 (L1210): 847 nM
